Assay results taken from ChEMBL document CHEMBL1123098, “Activity of platinum(II) intercalating agents against murine leukemia L1210” (J Med Chem, 1985).

Legend:
L1210 [1] = assay: Growth inhibition of L1210 murine leukemia cells determined in culture; assay type: functional, cell-based, Mus musculus
How it was run: (§1)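 L1210 cells were grown in Minimum Essential Medium with 15% fetal calf serum, 2 mM glutamine and gentamycin, at 37 °C without agitation under 5% O2-10% CO2. Drug was diluted in sterile water and added to 5 × 10^4 cells/mL, with water-only controls. Exposure was continuous for 48 h, or in some cases a 2-h pulse followed by 48-h incubation. Cells were Coulter-counted and growth as % of control was plotted against concentration. IC50 is the mean of at least two determinations.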

L1210 [2] = assay: Growth inhibition of L1210 leukemia was determined in culture; assay type: functional, cell-based, Mus musculus; how it was run: as §1

| IC50 (L1210 [1]) | IC50 (L1210 [2]) | Substance |
| --- | --- | --- |
| 43 µM | – | (1,3-Diamine-2-hydroxypropane) ([2,2']Bipyridinyl)platinum (II) dichloride |
| 9 µM | – | (1,3-Diaminepropane) ([2,2']Bipyridinyl)platinum (II) dichloride Pentahydrate |
| 5 µM | – | (1,3-Diamino-2-hydroxypropane)(3,4,7,8-tetramethyl-1,10-phenanthroline)platinum (II) dichloride Dihydrate |
| 14 µM | – | (1,3-Diaminopropane)(1,10-phenanthroline)-platinum (II) dichloride Dihydrate |
| 1 µM | – | (1,3-Diaminopropane)(1,10-phenanthroline)-platinum (II) dichloride Monohydrate |
| > 500 µM | – | (1,4-Diaminebutane) ([2,2']Bipyridinyl)platinum (II) dichloride |
| 50 µM | – | (1,4-Diamino-butane)(3,4,7,8-tetramethyl-1,10-phenanthroline)platinum (II) dichloride |
| 110 µM | – | (1,4-Diaminobutane)(1,10-phenanthroline)-platinum (II) dichloride Monohydrate |
| 5 µM | – | (1-Thionaphthalato) (2,2':6',2''-terpyridine)platinum (II) dichloride Dihydrate |
| 450 µM | – | (2,2':6',2''-terpyridine)platinum (II) dichloride Trihydrate |
| 10 µM | – | (2-methyloxyThiophenolato)(2,2':6',2''-terpyridine)platinum (II) Chloride Trihydrate |
| 32 µM | – | (4-AmmonioThiophenolato)(2,2':6',2''-terpyridine)platinum (II) dichloride Dihydrate |
| 9 µM | – | (4-BromoThiophenolato)(2,2':6',2''-terpyridine)platinum (II) Chloride Dihydrate |
| 9 µM | – | (4-ChloroThiophenolato)(2,2':6',2''-terpyridine)platinum (II)DiChloro Trihydrate |
| 12 µM | – | (4-methylThiophenolato)(2,2':6',2''-terpyridine)platinum (II) Chloride Dihydrate |
| 9 µM | – | (4-methyloxyThiophenolato)(2,2':6',2''-terpyridine)platinum (II) Chloride Trihydrate |
| 0.7 µM | – | (Ethylenediamine)3,4,7,8-tetramethyl-1,10-phenanthroline)platinum (II) dichloride Dihydrate Dihydrate |
| 33 µM | – | (Ethylenediamine) ([2,2']Bipyridinyl)platinum (II) dichloride Dihydrate |
| 2 µM | – | (Ethylenediamine)(1,10-phenanthroline)-platinum (II) dichloride Dihydrate |
| – | 6 µM | (Thiophenolato)(2,2':6',2''-terpyridine)platinum (II) Chloride Monohydrate |
| 23 µM | – | DICHLORODIPHENYLPLATINUM TRIHYDRATE |
